A selection: hits, their analogues and other compounds. The true share with any hit is near 0.73%.
Keap1-Nrf2 PPI: disrupts human Keap1 binding to Nrf2 peptide. AID 504523. Keap1 Kelch-Nrf2 peptide fluorescence polarization, 1536-well. 340,000 tested, 0.15% active. Q14145. inhibition, % at 9.4 µM; in the data active means inhibition above about 12%; inconclusive means no clear call, values can overlap the other calls; inactive means below about 7.3%;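 further: human Keap1 Kelch domain with fluorescein labeled Nrf2 9mer peptide probe; 0% = neutral control wells and 100% = peptide positive control; higher means more block of Keap1 binding to Nrf2 peptide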
Target sequence (Q14145 whole entry, looked up, the tested form may be a part): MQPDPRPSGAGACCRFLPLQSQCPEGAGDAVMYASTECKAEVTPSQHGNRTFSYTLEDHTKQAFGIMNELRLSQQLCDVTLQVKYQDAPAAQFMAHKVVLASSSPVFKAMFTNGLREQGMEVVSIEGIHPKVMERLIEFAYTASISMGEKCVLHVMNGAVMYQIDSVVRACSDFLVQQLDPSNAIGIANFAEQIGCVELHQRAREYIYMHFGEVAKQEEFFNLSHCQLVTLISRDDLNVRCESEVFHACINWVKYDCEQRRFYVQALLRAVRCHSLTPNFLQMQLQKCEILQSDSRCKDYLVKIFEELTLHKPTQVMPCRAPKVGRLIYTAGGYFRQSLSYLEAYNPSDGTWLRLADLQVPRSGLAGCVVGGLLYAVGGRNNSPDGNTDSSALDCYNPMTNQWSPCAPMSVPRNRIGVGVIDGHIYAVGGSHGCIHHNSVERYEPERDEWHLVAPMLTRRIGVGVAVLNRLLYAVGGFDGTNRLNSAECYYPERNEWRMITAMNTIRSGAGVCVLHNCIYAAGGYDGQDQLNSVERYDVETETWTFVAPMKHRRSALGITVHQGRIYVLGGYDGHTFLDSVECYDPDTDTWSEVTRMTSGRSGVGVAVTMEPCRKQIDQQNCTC
DDE Tn7 FP inh: inhibitors of Tn7 peptide binding to human fibrin DD(E). P02675. FP displacement of FITC-Tn7 peptide from fibrin DD(E); 0% = median of compound wells per plate. inhibition, % at 8.3 µM. 370,000 tested, 0.13% active. AID 720508;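 active means inhibition above the mean of compounds falling within the control limits plus 3 SD of them, cut at about 14% in these data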;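 further: 0% = plate median of compound wells and 100% = 10 µM Aha-Tn7 peptide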
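Assay system: Fibrin-DD(E) protein isolated from polymerized human fibrin clots; read-out basis: percent inhibition; medium: Tris/NaCl/CaCl2 buffer, pH 7.8; signal: FP measurement; incubation: 10 min plus 3 h, room temperature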
RTF Ca sens inh: cardiac RTF calcium desensitization; P19429+P45379; IANBD-labeled cardiac RTF, Ca2+ fluorescence; inhibition, % at 7.15 µM; 340,000 tested, 0.12% active; AID 493244;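 active means inhibition above the mean inhibition of all tested compounds plus 3 SD, cut at about 17% in these data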;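 further: assay run at fixed EC70 calcium of 1.6 mM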
Tn6 DDE FP: DD(E)-Tn6 binding inhibition, primary FP screen; Fibrin DD(E) TRITC-Tn6 fluorescence polarization displacement; inhibition, % at 8.3 µM; 370,000 tested, 0.21% active;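 active means inhibition above a per-campaign cutoff: mean of compounds within control limits plus 3 SD, cut at about 15% in these data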;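 further: 0% = median of all compound wells on the plate and 100% = blocking peptide control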
RTF Ca sens act: cardiac RTF calcium sensitization; 340,000 tested, 0.24% active; IANBD-labeled TnC RTF fluorescence at EC20 calcium; 0% EC20 calcium, 100% full calcium; AID 493008; activation, % at 7.2 µM; P19429+P45379;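 active means activation above the mean over all tested compounds plus 3 SD, cut at about 30% in these data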;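 further: rise in fluorescence read as greater calcium sensitivity of cardiac thin filaments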
LANA DNA inh: blocks KSHV LANA C-terminal domain binding to DNA | MBP-C-LANA/FAM-LBS DNA binding, fluorescence polarization | inhibition, % at 9 µM | 340,000 tested, 0.078% active | AID 504423;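 active means highest replicate inhibition at or above 60% at 9 µM, even if other replicates fall short; inactive means all replicates below 60% inhibition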;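 further: 0% = neutral control wells and 100% = 4 µM acridine orange control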
Tn7 DDE conf: DD(E)-Tn7 binding inhibition, FP confirmation; shares compounds with DDE Tn7 FP inh; AID 720628; inhibition, % at 8.3 µM; FP displacement of TRITC-Tn7 peptide from DD(E); 0% set at plate's compound-well median; 460 tested, 5% active;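 active means inhibition above the campaign cutoff, the mean of compounds within control limits plus 3 SD, cut at about 14% in these data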;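 further: 100% = median FP of high control wells holding Aha-Tn7 inhibitor peptide; displacers lower polarization since freed probe rises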
DDE Tn7 FP ctr: counter-screen hit for Tn7 peptide-fibrin DD(E) binding disruption. 460 tested, 3% active. TRITC-Tn7 probe displacement, fluorescence polarization. inhibition, % at 8.3 µM. shares compounds with DDE Tn7 FP inh;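 active means inhibition above the cutoff, the mean of compounds lying between the control bounds plus 3 SD of those compounds, cut at about 17% in these data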;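 further: 0% = median of compound sample wells and 100% = excess unlabeled Aha-Tn7 peptide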
Tn6 DDE ctr: DD(E)-Tn6 binding inhibition, counter-screen. shares compounds with Tn6 DDE FP. Fibrin DD(E), TRITC-Tn6 fluorescence polarization displacement; 0% = median of compound wells, not DMSO. inhibition, % at 8.3 µM. 680 tested, 2% active;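 active means inhibition above the mean of test compounds lying between the control limits plus 3 SD of those, cut at about 14% in these data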;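 further: 0% = median of compound wells and 100% = wells with Aha-Tn7 blocking peptide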
Tn6 DDE conf: confirmation of inhibitors of Tn6 binding to human fibrin DD(E); shares compounds with Tn6 DDE FP; inhibition, % at 8.3 µM; FP displacement of TRITC-Tn6 peptide from DD(E); 0% = per-plate median of test wells; AID 720631; 680 tested, 10% active;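 active means inhibition above the mean of compounds lying within the control limits plus 3 SD, cut at about 16% in these data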;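 further: 100% = high control wells holding a competing inhibitor peptide at 10 µM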
Starred values were filed as active, the others as inactive.

How did COc1ccc(-n2c(COc3ccccc3)nnc2SCC(=O)Nc2ccc(OCc3ccccc3)cc2)cc1 do in these assays?
DDE Tn7 FP inh: 2; Tn6 DDE FP: -7

How did O=C(NCCC1=CCCCC1)c1ccc(-n2cncn2)c([N+](=O)[O-])c1 do in these assays?
DDE Tn7 FP inh: 24*; RTF Ca sens inh: -10; Tn6 DDE FP: 162*; RTF Ca sens act: 3; Tn7 DDE conf: 2; DDE Tn7 FP ctr: 5; Tn6 DDE ctr: 2; Tn6 DDE conf: 5

Results for COC[C@@H]1CCCN1c1ccc2c(c1)OCCCN(C1CC1)S2(=O)=O ?
DDE Tn7 FP inh: -4; Tn6 DDE FP: -2

How did COc1ccc(OC)c(C(=O)NC(CC(N)=O)c2ccc(NCCN3CCCC3)c([N+](=O)[O-])c2)c1 (centres undefined) do in these assays?
Keap1-Nrf2 PPI: -6; DDE Tn7 FP inh: 4; RTF Ca sens inh: -12; Tn6 DDE FP: 16*; RTF Ca sens act: 3; LANA DNA inh: 0; Tn6 DDE ctr: 4; Tn6 DDE conf: -5

What do the screens show for `O=C(CCNC(=O)c1ccco1)Nc1ccc(C(F)(F)F)cc1`?
Keap1-Nrf2 PPI: 1; DDE Tn7 FP inh: -5; RTF Ca sens inh: -12; Tn6 DDE FP: 8; RTF Ca sens act: 1; LANA DNA inh: 1

What do the screens show for `COc1ccc(C(=O)NCCC2=CCCCC2)cc1[N+](=O)[O-]`?
Keap1-Nrf2 PPI: -3; DDE Tn7 FP inh: 6; RTF Ca sens inh: -2; Tn6 DDE FP: -3; RTF Ca sens act: 3; LANA DNA inh: 0

Results for CCCCCOCC1CC(C/C(C)=N/NC(N)=S)C(=O)O1 (centres undefined) ?
Keap1-Nrf2 PPI: -4; DDE Tn7 FP inh: 10; RTF Ca sens inh: -2; Tn6 DDE FP: 15*; RTF Ca sens act: -3; LANA DNA inh: 0; Tn6 DDE ctr: -1; Tn6 DDE conf: -11

Results for Cc1cc2c(cc1S(=O)(=O)N1CCN(c3cccc(C)c3C)CC1)OCCN2C ?
Keap1-Nrf2 PPI: -3; DDE Tn7 FP inh: -1; RTF Ca sens inh: -2; Tn6 DDE FP: 131*; RTF Ca sens act: 0; LANA DNA inh: -1; Tn6 DDE ctr: 8; Tn6 DDE conf: 67*

How did COc1ccc(N(Cc2cc3cc(OC)ccc3[nH]c2=O)C(=O)c2cccnc2)cc1 do in these assays?
Keap1-Nrf2 PPI: -3; DDE Tn7 FP inh: 23*; RTF Ca sens inh: -6; Tn6 DDE FP: 21*; RTF Ca sens act: -3; LANA DNA inh: 0; Tn7 DDE conf: -6; DDE Tn7 FP ctr: -11; Tn6 DDE ctr: -6; Tn6 DDE conf: -11

How did CCn1c(=O)c(=O)[nH]c2cc(C(=O)NC3CC3)ccc21 do in these assays?
Keap1-Nrf2 PPI: 0; DDE Tn7 FP inh: 0; RTF Ca sens inh: 6; Tn6 DDE FP: 5; RTF Ca sens act: 1; LANA DNA inh: 3

How did CCOc1ccc(S(=O)(=O)N(CC(=O)NCc2cccnc2)c2ccc(C)cc2)cc1 do in these assays?
Keap1-Nrf2 PPI: -4; DDE Tn7 FP inh: -3; RTF Ca sens inh: -6; Tn6 DDE FP: -7; RTF Ca sens act: -2; LANA DNA inh: -1

What do the screens show for `O=S(=O)(O)c1cc(Cl)cc(N=Nc2ccc(O)cc2O)c1O`?
Keap1-Nrf2 PPI: -2; DDE Tn7 FP inh: 10; RTF Ca sens inh: 15; Tn6 DDE FP: 23*; RTF Ca sens act: -30; LANA DNA inh: 84*; Tn6 DDE ctr: 2; Tn6 DDE conf: 30*

Results for COc1cccc2c1C(=O)c1c(O)c3c(c(O)c1C2=O)CC(O)(C(=O)CO)CC3OC1CC(N(C)C)C(O)C(C)O1 (centres undefined) ?
Keap1-Nrf2 PPI: inconclusive; DDE Tn7 FP inh: 16*; RTF Ca sens inh: -269; Tn6 DDE FP: active; RTF Ca sens act: 201*; LANA DNA inh: 114*; Tn7 DDE conf: -7; DDE Tn7 FP ctr: 93*; Tn6 DDE ctr: -7; Tn6 DDE conf: 93*

How did Cc1ccc2[nH]c(=O)c(-c3noc(C(C)C)n3)cc2c1 do in these assays?
Keap1-Nrf2 PPI: -5; DDE Tn7 FP inh: -2; RTF Ca sens inh: -5; Tn6 DDE FP: 17*; RTF Ca sens act: 0; LANA DNA inh: 1; Tn6 DDE ctr: -1; Tn6 DDE conf: -5

Results for CN(CC(=O)Nc1ccccc1C(=O)NC1CC1)Cc1ccc(N(C)C)cc1 ?
Keap1-Nrf2 PPI: -2; DDE Tn7 FP inh: 18*; RTF Ca sens inh: 3; Tn6 DDE FP: 40*; RTF Ca sens act: -1; LANA DNA inh: 1; Tn7 DDE conf: -6; DDE Tn7 FP ctr: -10; Tn6 DDE ctr: -6; Tn6 DDE conf: -10

What do the screens show for `O=c1cc(-c2ccccc2)oc2cc(O)c(O)c(O)c12`?
Keap1-Nrf2 PPI: -1; DDE Tn7 FP inh: -1; RTF Ca sens inh: 2; Tn6 DDE FP: 0; RTF Ca sens act: 2; LANA DNA inh: 4

Results for O=C(CSc1nc2ccccc2n1CCc1ccccc1)N1CCOCC1 ?
Keap1-Nrf2 PPI: -3; DDE Tn7 FP inh: 4; RTF Ca sens inh: -12; Tn6 DDE FP: -3; RTF Ca sens act: 6; LANA DNA inh: 0

How did CCNC(=O)C1CCCN(C(=O)Cc2cccs2)CC1 (centres undefined) do in these assays?
DDE Tn7 FP inh: 15*; Tn6 DDE FP: 18*; Tn7 DDE conf: 2; DDE Tn7 FP ctr: -3; Tn6 DDE ctr: 2; Tn6 DDE conf: -3

How did COC1=CC(=O)OC(c2ccccc2C(F)(F)F)C1 (centres undefined) do in these assays?
DDE Tn7 FP inh: 7; Tn6 DDE FP: 5

Results for COC(=O)c1cn(-c2ccc3c(c2)[C@@]2(CC(=O)N(C)C2c2ccccc2)C(=O)N3CC(C)C)nn1 (some centres undefined) ?
DDE Tn7 FP inh: -10; Tn6 DDE FP: -1

What do the screens show for `CCn1c(C)c(C2=CCN(S(=O)(=O)c3ccc(C)cc3)CC2)c2ccccc21`?
Keap1-Nrf2 PPI: -3; DDE Tn7 FP inh: 3; RTF Ca sens inh: -10; Tn6 DDE FP: 25*; RTF Ca sens act: 1; LANA DNA inh: 3; Tn6 DDE ctr: 4; Tn6 DDE conf: 8
